Results as given in ChEMBL document CHEMBL3877264, “Quinolidene-rhodanine conjugates: Facile synthesis and biological evaluation” (Eur J Med Chem, 2017).
Values after ≈ are worked out from the molar mass of the structure shown.

Experiments:
[1] = tested on: Mycobacterium tuberculosis; assay: Growth inhibition of Mycobacterium tuberculosis H37Ra ATCC 25177 at dormant stage at 6.25 ug/ml measured after 12 days by XTT dye based two fold dilution method relative to control; assay type: functional; details: H37Ra ATCC 25177, 288 h, read-out: GI
Procedure, shortened: (§1)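 MTB H37Ra was grown in Dubos medium, then exposed in Mycobacterium pheli minimal medium (pH 6.6) to compounds dissolved in DMSO. The assay ended on day 8 (active) or day 12 (dormant). Viable cells were measured by XTT reduction menadione assay at 470 nm, blank-corrected, relative to vehicle control. Triplicates were expressed as mean ± SD. MIC came from dose-response curves.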

Escherichia coli = assay: Growth inhibition of Escherichia coli NCIM 2688 at 30 ug/ml measured after 8 hrs relative to control; assay type: functional; details: NCIM 2688, 8 h, read-out: GI
Procedure, shortened: (§2)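 Bacteria grown in LB at 37 °C and 180 rpm to OD 1. Compounds added to wells, then 0.1% inoculum of 1 OD culture (620 nm). Growth read as OD at 620 nm after 8 h for gram-negative and after 12 h for gram-positive strains.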

Staphylococcus aureus = assay: Growth inhibition of Staphylococcus aureus NCIM 2010 at 10 ug/ml measured after 12 hrs relative to control; assay type: functional; details: NCIM 2010, 12 h, read-out: GI; procedure, shortened: as §2
Aspergillus niger = assay: Antifungal activity against Aspergillus niger NCIM 1196 by standard agar method; assay type: functional
Procedure, shortened: (§3)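 MICs determined by standard agar method; DMSO as solvent control.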

[2] = tested on: Mycobacterium tuberculosis; assay: Growth inhibition of Mycobacterium bovis BCG ATCC 35743 at active stage measured after 8 days by nitrate reductase dye based two fold dilution method; assay type: functional; details: BCG str. ATCC 35743, 192 h
Procedure, shortened: (§4)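 M. bovis BCG was grown in Dubos medium and assayed in Mycobacterium pheli minimal medium (pH 6.6), with compounds from DMSO stocks. Incubation lasted 8 days for active and 12 days for dormant cultures. Viability was read by nitrate reductase at 540 nm against cell-free blanks, with vehicle set as 100% growth. Primary screen was at 30, 10 and 3 µg/ml, in triplicate, mean ± SD. MIC was taken from dose-response curves.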

[3] = tested on: Mycobacterium tuberculosis; assay: Growth inhibition of Mycobacterium tuberculosis H37Ra ATCC 25177 at dormant stage at 25 ug/ml measured after 12 days by XTT dye based two fold dilution method relative to control; assay type: functional; details: H37Ra ATCC 25177, 288 h, read-out: GI; procedure, shortened: as §1
[4] = tested on: Mycobacterium tuberculosis; assay: Growth inhibition of Mycobacterium tuberculosis H37Ra ATCC 25177 at dormant stage at 100 ug/ml measured after 12 days by XTT dye based two fold dilution method relative to control; assay type: functional; details: H37Ra ATCC 25177, 288 h, read-out: GI; procedure, shortened: as §1
Aspergillus flavus = assay: Antifungal activity against Aspergillus flavus NCIM 539 by standard agar method; assay type: functional; procedure, shortened: as §3
[5] = Cytotoxicity against human HeLa cells at 100 ug/ml assessed as growth inhibition measured after 48 hrs by MTT assay relative to control; assay type: toxicity, cell-based; details: read-out: GI
[6] = tested on: Mycobacterium tuberculosis; assay: Growth inhibition of Mycobacterium tuberculosis H37Ra ATCC 25177 at dormant stage at 12.5 ug/ml measured after 12 days by XTT dye based two fold dilution method relative to control; assay type: functional; details: H37Ra ATCC 25177, 288 h, read-out: GI
Pseudomonas fluorescens [7] = assay: Growth inhibition of Pseudomonas fluorescens NCIM 2036 at 30 ug/ml measured after 8 hrs relative to control; assay type: functional; details: NCIM 2036, 8 h, read-out: GI; procedure, shortened: as §2
Pseudomonas fluorescens [8] = assay: Antibacterial activity against Pseudomonas fluorescens NCIM 2036 measured after 8 hrs; assay type: functional; details: NCIM 2036, 8 h; procedure, shortened: as §2
[9] = Selectivity index, ratio of GI50 for HUVEC to MIC for Mycobacterium tuberculosis H37Ra ATCC 25177 at dormant stage
[10] = Selectivity index, ratio of GI50 for […]-differentiated human THP1 cells to MIC for Mycobacterium tuberculosis H37Ra ATCC 25177 at dormant stage; assay type: toxicity, cell-based, THP-1; details: read-out: Selectivity Index
Procedure, shortened: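 SI is the cell-line GI50 divided by the dormant-stage mycobacterial MIC. […] THP-1 macrophages were PMA-differentiated for 24 h.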

[11] = Cytotoxicity against primary HUVEC measured after 48 hrs by MTT assay; assay type: toxicity, cell-based; details: human
[12] = tested on: Mycobacterium tuberculosis; assay: Growth inhibition of Mycobacterium tuberculosis H37Ra ATCC 25177 at dormant stage at 1.56 ug/ml measured after 12 days by XTT dye based two fold dilution method relative to control; assay type: functional; details: H37Ra ATCC 25177, 288 h, read-out: GI; procedure, shortened: as §1
[13] = tested on: Mycobacterium tuberculosis; assay: Growth inhibition of Mycobacterium tuberculosis H37Ra ATCC 25177 at active stage at 6.25 ug/ml measured after 8 days by XTT dye based two fold dilution method relative to control; assay type: functional; details: H37Ra ATCC 25177, 192 h, read-out: GI; procedure, shortened: as §1
[14] = tested on: Mycobacterium tuberculosis; assay: Growth inhibition of Mycobacterium bovis BCG ATCC 35743 at dormant stage at 3 ug/ml measured after 12 days by nitrate reductase dye based two fold dilution method relative to control; assay type: functional; details: BCG str. ATCC 35743, 288 h, read-out: GI; procedure, shortened: as §4
[15] = tested on: Mycobacterium tuberculosis; assay: Growth inhibition of Mycobacterium tuberculosis H37Ra ATCC 25177 at active stage at 1.56 ug/ml measured after 8 days by XTT dye based two fold dilution method relative to control; assay type: functional; details: H37Ra ATCC 25177, 192 h, read-out: GI; procedure, shortened: as §1
[16] = tested on: Mycobacterium tuberculosis; assay: Growth inhibition of Mycobacterium bovis BCG ATCC 35743 at active stage at 50 ug/ml measured after 8 days by nitrate reductase dye based two fold dilution method relative to control; assay type: functional; details: BCG str. ATCC 35743, 192 h, read-out: GI

SMILES | inhibition of growth at 6.25 µg/mL [1] | inhibition of growth at 30 µg/mL (Escherichia coli) | inhibition of growth at 10 µg/mL (Staphylococcus aureus) | MIC (Aspergillus niger) | IC50 [2] | IC90 [2] | inhibition of growth at 25 µg/mL [3] | inhibition of growth at 100 µg/mL [4] | MIC (Aspergillus flavus) | inhibition at 48 h, 100 ug/ml [5] | inhibition of growth at 12.5 µg/mL [6] | inhibition of growth at 30 µg/mL (Pseudomonas fluorescens [7]) | MIC (Pseudomonas fluorescens [8]) | Selectivity Index [9] | selectivity ratio [10] | GI50 at 48 h [11] | inhibition of growth at 1.56 µg/mL [12] | inhibition of growth at 6.25 µg/mL [13] | inhibition of growth at 3 µg/mL [14] | inhibition of growth at 1.56 µg/mL [15] | other results
Cc1cccc2cc(/C=C3\SC(=S)N(CC(=O)O)C3=O)c(Cl)nc12 | -2.45% | -0.186% | -4.38% | 200 µg/mL (≈ 528 µM) | > 30 µg/mL | > 30 µg/mL | 96.8% | 100% | 100 µg/mL (≈ 264 µM) | 3.1% | 51% | 54.8% | > 30 µg/mL | 5 | 5 | > 100 µg/mL | 15.7% | 12.9% | 22.7% | -2.86% | 
O=C1NC(=S)S/C1=C\c1cc2cc(Cl)ccc2nc1Cl | 89.5% | 92.8% | 114% | 150 µg/mL (≈ 440 µM) | 1 µg/mL (≈ 2.93 µM) | 1.7 µg/mL (≈ 4.98 µM) | 96.8% | 85.4% | 125 µg/mL (≈ 366 µM) | 45.5% | 70.3% | 99.8% | 2.8 µg/mL (≈ 8.21 µM) | 15.6 | 15.6 | > 100 µg/mL | 32.4% | 102% | 99.8% | 23.3% | inhibition of growth at 50 µg/mL [16]: 99.7%
COc1ccc2cc(/C=C3\SC(=S)NC3=O)c(Cl)nc2c1 | 23.2% | 35.5% | 44% | 75 µg/mL (≈ 223 µM) | 1.7 µg/mL (≈ 5.05 µM) | 2.9 µg/mL (≈ 8.61 µM) | 103% | 85.2% | 100 µg/mL (≈ 297 µM) | 30.1% | 69.5% | 46.2% | > 30 µg/mL |  |  | > 100 µg/mL | -28.4% | 43.8% | -7.94% | -6.28% | inhibition of growth at 50 µg/mL [16]: 99.9%
COc1ccc2nc(Cl)c(/C=C3\SC(=S)NC3=O)cc2c1 | 27.4% | 61.2% | 99.8% | 150 µg/mL (≈ 445 µM) | 3.7 µg/mL (≈ 11 µM) | 5 µg/mL (≈ 14.8 µM) | 87.8% | 91.6% | 100 µg/mL (≈ 297 µM) | 31.3% | 72.7% | 70.9% | > 30 µg/mL | 20.8 | 20.8 | > 100 µg/mL | -25.3% | 55.2% | -46.3% | 23.1% | inhibition of growth at 50 µg/mL [16]: 97.3%
O=C1NC(=S)S/C1=C\c1cc2cc(F)ccc2nc1Cl | 73.1% | 46.4% | 71.3% | 25 µg/mL (≈ 77 µM) | 2.4 µg/mL (≈ 7.39 µM) | 4.2 µg/mL (≈ 12.9 µM) | 95.7% | 97.3% | 12.5 µg/mL (≈ 38.5 µM) | 20% | 87.3% | 50.2% | > 30 µg/mL | 5.6 | 5.6 | > 100 µg/mL | -0.73% | 96.2% | 0.38% | 31.9% | inhibition of growth at 50 µg/mL [16]: 99%
O=C(O)CN1C(=O)/C(=C/c2cc3cc(F)ccc3nc2Cl)SC1=S | 7.26% | -1.67% | -1.12% | 25 µg/mL (≈ 65.3 µM) | > 30 µg/mL | > 30 µg/mL | 27.7% | 119% | 100 µg/mL (≈ 261 µM) | 9.01% | 1.72% | 2.4% | > 30 µg/mL |  |  | > 100 µg/mL | 22.6% | 11.3% | 23.9% | -22.9% | 
Cc1cccc2cc(/C=C3\SC(=S)NC3=O)c(Cl)nc12 | 38.3% | 39.9% | -9.23% | 150 µg/mL (≈ 468 µM) | 3.7 µg/mL (≈ 11.5 µM) | 6.5 µg/mL (≈ 20.3 µM) | 103% | 104% | 100 µg/mL (≈ 312 µM) | 32.1% | 49.2% | 59% | > 30 µg/mL | 7.8 | 7.8 | > 100 µg/mL | -17.5% | 48.4% | -6.23% | 29.6% | inhibition of growth at 50 µg/mL [16]: 98.4%
CCOc1ccc2nc(Cl)c(/C=C3\SC(=S)NC3=O)cc2c1 | 102% | 28% | 46.8% | 25 µg/mL (≈ 71.3 µM) |  |  | 105% | 105% | 50 µg/mL (≈ 143 µM) | 30.2% | 101% | 76% | > 30 µg/mL | 28.6 | 28.6 | > 100 µg/mL | -9.88% | 104% | 91% | 28.7% | inhibition of growth at 50 µg/mL [16]: 98.1%
